In ChEMBL document CHEMBL1154735, “A strategy to minimize reactive metabolite formation: discovery of (S)-4-(1-cyclopropyl-2-methoxyethyl)-6-[6-(difluoromethoxy)-2,5-dimethylpyridin-3-ylamino]-5-oxo-4,5-dihydropyrazine-2-carbonitrile as a potent, orally bioavailable corticotropin-releasing factor-1 receptor antagonist” (J Med Chem, 2009):
In brackets after ≈: the same amount, converted by molar mass.

What was measured:
[1] = tested on: Liver microsomes; test: Metabolic stability in NADPH-fortified rat liver microsomes assessed as pyrazinone oxidation metabolite formation at 10 uM after 30 mins by HPLC/UV/MS analysis; format: ADME, Microsome; conditions: 0.5 h
Procedure, shortened: (§1)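 Pooled rat or human liver microsomes 1 mg/mL, 10 μM substrate, 100 mM potassium phosphate pH 7.4, 37 °C, started with NADPH-regenerating system (1.3 mM NADP+, 3.3 mM glucose-6-phosphate, 3.3 mM MgCl2, 0.5 U/mL G6PDH); GSH 5 mM in trapping runs. Sampled 0 and 30 min, acetonitrile quench; abundance as UV peak area (330–340 nm) fraction of all drug-related components by HPLC/UV/MS.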

[2] = Metabolic stability in NADPH-fortified human liver microsomes assessed as parent compound remaining at 10 uM after 30 mins by HPLC/UV/MS analysis; format: ADME, Microsome; conditions: read-out: Stability; procedure, shortened: as §1
[3] = Metabolic stability in NADPH-fortified rat liver microsomes assessed as parent compound remaining at 10 uM after 30 mins by HPLC/UV/MS analysis; format: ADME, Microsome; conditions: read-out: Stability; procedure, shortened: as §1
[4] = tested on: Liver microsomes; test: Metabolic stability in NADPH-fortified human liver microsomes assessed as GSH adduct formation at 10 uM after 30 mins by HPLC/UV/MS analysis; format: ADME, Microsome; conditions: 0.5 h; procedure, shortened: as §1
[5] = tested on: Liver microsomes; test: Metabolic stability in NADPH-fortified rat liver microsomes assessed as GSH adduct formation at 10 uM after 30 mins by HPLC/UV/MS analysis; format: ADME, Microsome; conditions: 0.5 h; procedure, shortened: as §1
[6] = tested on: Liver microsomes; test: Metabolic stability in NADPH-fortified human liver microsomes assessed as pyrazinone oxidation metabolite formation at 10 uM after 30 mins by HPLC/UV/MS analysis; format: ADME, Microsome; conditions: 0.5 h; procedure, shortened: as §1
[7] = Metabolic stability in rat liver microsomes assessed as compound remaining at 3 uM after 10 mins by HPLC/UV/MS analysis; format: ADME, Microsome; conditions: read-out: Stability
Procedure, shortened: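 Pooled human or rat liver microsomes (1 mg/mL protein) with 3 μM compound and 1.3 mM NADPH in 100 mM sodium phosphate pH 7.4 at 37 °C; final 0.015% DMSO, 0.985% acetonitrile; stopped at 0 and 10 min, percent remaining by LC/MS/MS.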

[8] = Metabolic stability in human liver microsomes assessed as compound remaining at 3 uM after 10 mins by HPLC/UV/MS analysis; format: ADME, Microsome; conditions: read-out: Stability
[9] = target: T1, Corticotropin-releasing factor receptor 1 (Rattus norvegicus, UniProt P35353); test: Displacement of [125I]Tyr-o-CRF from CRF1 receptor in rat frontal cortex homogenate by binding titration assay; format: tissue-based
T1 sequence (P35353 whole entry): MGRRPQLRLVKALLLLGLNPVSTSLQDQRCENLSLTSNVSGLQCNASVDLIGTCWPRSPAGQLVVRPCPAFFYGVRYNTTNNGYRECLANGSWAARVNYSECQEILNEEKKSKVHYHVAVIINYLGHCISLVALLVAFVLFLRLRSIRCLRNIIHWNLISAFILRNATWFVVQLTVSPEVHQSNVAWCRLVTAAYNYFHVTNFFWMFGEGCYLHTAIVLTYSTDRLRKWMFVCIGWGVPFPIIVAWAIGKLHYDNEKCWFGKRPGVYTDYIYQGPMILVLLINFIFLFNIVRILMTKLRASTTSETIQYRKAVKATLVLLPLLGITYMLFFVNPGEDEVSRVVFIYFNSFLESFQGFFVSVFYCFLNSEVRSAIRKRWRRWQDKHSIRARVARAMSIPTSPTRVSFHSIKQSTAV

[10] = Dissociation constant, pKa by spectrophotometric titration method; format: physicochemical
Procedure, shortened: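 Spectrophotometric titration over pH 2–11 in varying acetonitrile/water mixtures, extrapolated to 0% cosolvent.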

[11] = AUC in Sprague-Dawley rat at 10 mg/kg, po dosed as aqueous suspension of 1% polysorbate 80 in 0.5% methylcellulose after 0.25 to 24 hrs by LC/MS/MS analysis; format: ADME, organism-based; set-up: time upper 24 hr, time lower 0.25 hr, dose 10 mg/kg, route oral; conditions: in vivo
[12] = Fraction unbound in human serum after 3 to 7 hrs by equilibrium dialysis; format: ADME, cell-free
Procedure, shortened: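 Human serum spiked with compound, equilibrium-dialysed against isotonic phosphate buffer for 3 or 7 h (depending on system) at 37 °C; both sides measured by LC/MS/MS, unbound fraction as buffer/serum concentration ratio.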

[13] = Aqueous solubility at pH 1; format: physicochemical
[14] = Half life in Sprague-Dawley rat at 2 mg/kg, iv by LC/MS/MS analysis; format: ADME, organism-based; set-up: dose 2 mg/kg, route intravenous; conditions: in vivo
[15] = Cmax in Sprague-Dawley rat at 10 mg/kg, po dosed as aqueous suspension of Labrafil M 1944CS/DMAC/polysorbate 80, 85:10:5 (v/v) after 2 to 4 hrs by LC/MS/MS analysis; format: ADME, organism-based; set-up: dose 10 mg/kg, route oral; conditions: in vivo
[16] = Aqueous solubility at pH 6.5; format: physicochemical
[17] = Oral bioavailability in Sprague-Dawley rat at 10 mg/kg dosed as aqueous suspension of Labrafil M 1944CS/DMAC/polysorbate 80, 85:10:5 (v/v) after 0.25 to 24 hrs by LC/MS/MS analysis; format: ADME, organism-based; conditions: in vivo
[18] = Octanol-water partition coefficient, log D at pH 7.4; format: physicochemical
Procedure, shortened: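 Partitioning between octanol and water at pH 7.4.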

[19] = AUC in Sprague-Dawley rat at 10 mg/kg, po dosed as aqueous suspension of Labrafil M 1944CS/DMAC/polysorbate 80, 85:10:5 (v/v) after 0.25 to 24 hrs by LC/MS/MS analysis; format: ADME, organism-based; set-up: time 0.25-24 hr, dose 10 mg/kg, route oral; conditions: plasma
[20] = Clearance in Sprague-Dawley rat at 2 mg/kg, iv after 0.17 to 24 hrs by LC/MS/MS analysis; format: ADME, organism-based; set-up: dose 2 mg/kg, route intravenous; conditions: in vivo
[21] = Cmax in Sprague-Dawley rat at 10 mg/kg, po dosed as aqueous suspension of 1% polysorbate 80 in 0.5% methylcellulose after 2 to 4 hrs by LC/MS/MS analysis; format: ADME, organism-based; set-up: dose 10 mg/kg, route oral; conditions: in vivo
[22] = Volume of distribution at steady state in Sprague-Dawley rat at 2 mg/kg, iv after 0.17 to 24 hrs by LC/MS/MS analysis; format: ADME, organism-based; set-up: dose 2 mg/kg, route intravenous; conditions: in vivo, read-out: Vdss
Procedure, shortened: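 Sprague–Dawley rats (n = 3) dosed 2 mg/kg iv in PEG:ethanol 90:10 (v/v) at 1 mL/kg. Plasma stored at –20 °C and quantified by LC/MS/MS after acetonitrile precipitation with internal standard.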

[23] = Oral bioavailability in Sprague-Dawley rat at 10 mg/kg dosed as aqueous suspension of 1% polysorbate 80 in 0.5% methylcellulose after 0.25 to 24 hrs by LC/MS/MS analysis; format: ADME, organism-based; conditions: in vivo

Structure (SMILES): C[C@@H](C1CC1)n1cc(Cl)nc(Nc2c(Cl)cc(OC(F)F)cc2Cl)c1=O
- Activity [1]: 20%
- remaining at 0.5 h, 10 µM [2]: 85%
- remaining at 0.5 h, 10 µM [3]: 74%
- Activity [4]: 2%
- Activity [5]: 5%
- Activity [6]: 12%

Structure (SMILES): CC[C@H](C1CC1)n1cc(Cl)nc(Nc2cc(C)c(OC)nc2C)c1=O
- remaining at 10 min, 3 µM [7]: 5%
- remaining at 10 min, 3 µM [8]: 51%
- IC50 [9]: 0.28 nM

Structure (SMILES): CC[C@H](C1CC1)n1cc(Cl)nc(Nc2cc(C)c(OC(F)F)nc2C)c1=O
- remaining at 10 min, 3 µM [7]: 56%
- remaining at 10 min, 3 µM [8]: 100%
- IC50 [9]: 0.21 nM

Structure (SMILES): COc1nc(C)c(Nc2nc(C#N)cn([C@H](C)C3CC3)c2=O)cc1C
- remaining at 10 min, 3 µM [7]: 72%
- remaining at 10 min, 3 µM [8]: 99%
- IC50 [9]: 10 nM

Structure (SMILES): COC[C@H](C1CC1)n1cc(Cl)nc(Nc2cc(C)c(OC)nc2C)c1=O
- pKa [10]: 3.1
- AUC [11]: 1.3 µM·h
- remaining at 10 min, 3 µM [7]: 24%
- fraction unbound [12]: 0.021
- solubility [13]: 116 µg/mL (≈ 306 µM)
- half-life [14]: 19 h
- Cmax [15]: 510 nM
- solubility [16]: 6 µg/mL (≈ 15.8 µM)
- bioavailability [17]: 26%
- logD [18]: 3.9
- AUC [19]: 3 µM·h
- remaining at 10 min, 3 µM [8]: 48%
- clearance [20]: 38 mL/min/kg
- Cmax [21]: 180 nM
- Vd [22]: 19 L/kg
- IC50 [9]: 1.5 nM
- bioavailability [23]: 11%

Structure (SMILES): COc1nc(C)c(Nc2nc(Cl)cn([C@H](C)C3CC3)c2=O)cc1C
- remaining at 10 min, 3 µM [7]: 55%
- remaining at 10 min, 3 µM [8]: 77%
- IC50 [9]: 1.5 nM

Structure (SMILES): COC[C@@H](C1CC1)n1cc(C#N)nc(Nc2cc(C)c(OC(F)F)nc2C)c1=O
- remaining at 10 min, 3 µM [7]: 64%
- remaining at 10 min, 3 µM [8]: 78%
- IC50 [9]: 1.4 nM

Structure (SMILES): COC[C@H](C1CC1)n1cc(Cl)nc(Nc2cc(C)c(OC(F)F)nc2C)c1=O
- AUC [11]: 7 µM·h
- Activity [1]: 1%
- remaining at 10 min, 3 µM [7]: 69%
- fraction unbound [12]: 0.008
- half-life [14]: 9.2 h
- remaining at 0.5 h, 10 µM [2]: 75%
- Cmax [15]: 1300 nM
- bioavailability [17]: 86%
- remaining at 0.5 h, 10 µM [3]: 42%
- Activity [4]: 5%
- AUC [19]: 9 µM·h
- clearance [20]: 36 mL/min/kg
- Cmax [21]: 770 nM
- Vd [22]: 15 L/kg
- Activity [5]: 3%
- IC50 [9]: 0.24 nM
- Activity [6]: 1%
- bioavailability [23]: 66%

Structure (SMILES): COC[C@H](C1CC1)n1cc(C#N)nc(Nc2cc(C)c(OC)nc2C)c1=O
- remaining at 10 min, 3 µM [7]: 51%
- remaining at 10 min, 3 µM [8]: 60%
- IC50 [9]: 12 nM

Structure (SMILES): COC[C@@H](C)n1cc(Cl)nc(Nc2cc(C)c(OC(F)F)nc2C)c1=O
- remaining at 10 min, 3 µM [7]: 66%
- remaining at 10 min, 3 µM [8]: 87%
- IC50 [9]: 1.6 nM

Structure (SMILES): Cc1cc(Nc2nc(Cl)cn([C@H](C)C3CC3)c2=O)c(C)nc1OC(F)F
- remaining at 10 min, 3 µM [7]: 86%
- remaining at 10 min, 3 µM [8]: 100%
- IC50 [9]: 0.3 nM

Structure (SMILES): COC[C@@H](C1CC1)n1cc(Cl)nc(Nc2cc(C)c(OC(F)F)nc2C)c1=O
- remaining at 10 min, 3 µM [7]: 46%
- fraction unbound [12]: 0.008
- half-life [14]: 16 h
- Cmax [15]: 440 nM
- bioavailability [17]: 48%
- AUC [19]: 4.7 µM·h
- remaining at 10 min, 3 µM [8]: 84%
- clearance [20]: 31 mL/min/kg
- Vd [22]: 42 L/kg
- IC50 [9]: 0.5 nM

Structure (SMILES): CC[C@H](C1CC1)n1cc(C#N)nc(Nc2cc(C)c(OC)nc2C)c1=O
- pKa [10]: < 2
- AUC [11]: 0.24 µM·h
- remaining at 10 min, 3 µM [7]: 38%
- fraction unbound [12]: 0.019
- solubility [13]: 23 µg/mL (≈ 65.1 µM)
- half-life [14]: 9 h
- Cmax [15]: 590 nM
- solubility [16]: 1 µg/mL (≈ 2.83 µM)
- bioavailability [17]: 33%
- logD [18]: 4.1
- AUC [19]: 3 µM·h
- remaining at 10 min, 3 µM [8]: 81%
- clearance [20]: 53 mL/min/kg
- Cmax [21]: 50 nM
- Vd [22]: 11 L/kg
- IC50 [9]: 1.7 nM
- bioavailability [23]: 3%

Structure (SMILES): Cc1cc(Nc2nc(C#N)cn([C@H](C)C3CC3)c2=O)c(C)nc1OC(F)F
- AUC [11]: 4.6 µM·h
- Activity [1]: < 1%
- remaining at 10 min, 3 µM [7]: 89%
- fraction unbound [12]: 0.016
- half-life [14]: 7.2 h
- remaining at 0.5 h, 10 µM [2]: 88%
- Cmax [15]: 1400 nM
- bioavailability [17]: 82%
- remaining at 0.5 h, 10 µM [3]: 80%
- Activity [4]: 7%
- AUC [19]: 9.9 µM·h
- remaining at 10 min, 3 µM [8]: 100%
- clearance [20]: 36 mL/min/kg
- Cmax [21]: 560 nM
- Vd [22]: 11 L/kg
- Activity [5]: 8%
- IC50 [9]: 0.82 nM
- Activity [6]: < 1%
- bioavailability [23]: 38%

Structure (SMILES): COC[C@@H](C)n1cc(Cl)nc(Nc2cc(C)c(OC)nc2C)c1=O
- remaining at 10 min, 3 µM [7]: 8%
- remaining at 10 min, 3 µM [8]: 39%
- IC50 [9]: 14 nM

Structure (SMILES): COC[C@@H](C1CC1)n1cc(Cl)nc(Nc2cc(C)c(OC)nc2C)c1=O
- remaining at 10 min, 3 µM [7]: 13%
- remaining at 10 min, 3 µM [8]: 40%
- IC50 [9]: 1.1 nM
